Bioassay records deposited in PubChem by several laboratories.
Compounds with a hit are over-represented: about 1.8% of the library has one in this group of screens.
ATG4B inhibitor – ATG4B protease inhibitors, primary screen, biochemical, fluorescence, uHTS; AID 504462, 2011; actives 0.51% (n = 340,000); ATG4B cleavage of LC3-PLA2, NBD-HPC fluorescence, 1 h; inhibition, % at 8.33 µM; Cysteine protease ATG4B (Homo sapiens), Q9Y4P1; in the data active means inhibition above about 40%
Bfl-1 A1 inh – caspase 3/7 activation in MEF A1-2A-BIM cells, primary screen, A1 inhibitor project, cell-based, luminescence, HTS. Caspase-Glo 3/7 luminescence, 3 h; percent of clofoctol response, vehicle zero. caspase activation, % (test concentration not listed). actives 0.066% (n = 330,000). AID 2462, 2010;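 active means over half of replicate activation scores above 10%, or exactly half above 10 with the replicate mean above 10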
HDAC3 inhib – HDAC3 deacetylase inhibitors, primary screen, biochemical, fluorescence, cell-free homogeneous; recombinant HDAC3, fluorogenic peptide/trypsin coupled; inhibition, % at 8.3 µM; actives 0.15% (n = 320,000); Histone deacetylase 3 (Homo sapiens), O15379; in the data active means inhibition above about 26%, passing the limit was not always enough
AI-2 QS modul – Vibrio harveyi AI-2 quorum sensing modulators, primary screen, JMH597 strain, luminescence/OD600 ratio. Vibrio harveyi JMH597 AI-2 luminescence/OD600 ratio, 9 h; hits give low values; strain lacks LuxN and CqsS sensors; 0 = neutral-control median. activity change, % at 7.5 µM. actives 0.4% (n = 300,000); in the data active means activity change below about -75%, passing the limit was not always enough;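 further: luminescence divided by OD600 gain over 9 h not by final OD600 alone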
HKDC1 inh – HKDC1 hexokinase inhibitors, primary screen, biochemical, fluorescence, uHTS | recombinant HKDC1, G6PDH/diaphorase resazurin coupled fluorescence | Q2TB90 | actives 0.16% (n = 340,000) | inhibition, % at 20 µM;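 active means inhibition above about 35% when tested at 20 µM, limit read from the data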
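test system = in-house recombinant HK5 (HKDC1) enzyme | amount = HKDC1 at 5 µg/mL | control set = DMSO-enzyme wells negative, buffer-substituted wells positive | compound = one dose of 20 µM, 1% DMSO | schedule = reaction time 90 min, room temperature, protected from light | technique = resorufin fluorescence at 613 nm | reagent = glucose with 1 mM ATP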
LANA-H2A inh – blockers of LANA interaction with H2A/H2B – biochemical, FP readout, HTS, primary screen; inhibition, % (concentration not given with the values); cell-free LANA-H2A/H2B peptide, fluorescence polarization; actives 0.6% (n = 320,000); Protein LANA1 (Human herpesvirus 8 type P (isolate GK18)), Q9QR71; in the data active means inhibition mostly above about 10%, no sharp cut-off; inactive means mostly below about 6.7%
ATG4B conf – ATG4B protease inhibitors, retest, confirmation, biochemical, fluorescence, single concentration | shares compounds with ATG4B inhibitor | ATG4B protease fluorescent substrate cleavage assay | inhibition, % at 8.33 µM | actives 92% (n = 320); in the data active means inhibition above about 39%
PLA2 counter – PLA2 enzyme inhibition, counter-screen for ATG4B inhibitor project, biochemical, single concentration, uHTS hits. shares compounds with ATG4B inhibitor. purified PLA2, NBD-C6-HPC fluorescence, 45 min. inhibition, % at 8.33 µM. actives 66% (n = 1,600); in the data active means inhibition above about 50%
Hits are given with their value; n = inactive; u = inconclusive; x = no result given.

SMILES	ATG4B inhibitor	Bfl-1 A1 inh	HDAC3 inhib	AI-2 QS modul	HKDC1 inh	LANA-H2A inh	PLA2 counter	others
COc1ccc(NC(=O)CN(c2ccccc2C)S(C)(=O)=O)c(OC)c1	n	n	n	n	n	n	x
O=C(Nc1cccc(Cl)c1N1CCCC1)c1cccc(-c2cc3ccccc3oc2=O)c1	50	n	n	n	n	n	n	ATG4B conf=59
Cc1noc(C)c1C(=O)Nc1cc(S(=O)(=O)N2CCCCC2)ccc1N(C)C	n	x	x	x	n	x	x
COc1ccc2cc3cc(C(=O)N4CC(C)CC(C)C4)oc3nc2c1 (stereo not given)	49	n	n	n	n	n	54
O=C1CCCC2=C1C1(CCCC1)N=C(Nc1nc3ccccc3s1)N2	75	n	n	n	n	n	n
O=C(CCCN1C(=O)/C(=C/c2cccc(Br)c2)SC1=S)Nc1cccnc1	n	n	n	n	n	n	x
C=CCn1c(COc2ccccc2-c2ccccc2)nnc1SCC(=O)NC(=O)NCc1ccco1	75	n	n	n	n	n	85
COc1ccc(N2C(=O)c3ccccc3NC23CCC(C)CC3)cc1 (stereo not given)	45	n	n	x	n	n	n	ATG4B conf=61
COC(=O)Nc1ccc(S(=O)(=O)Nc2ncccn2)cc1	n	n	n	n	n	n	x
COc1ccc(C)cc1C(=O)CCC(=O)N1CCN(c2ccccc2F)CC1	n	x	x	x	n	x	x
Cc1cccc(Oc2ccc(NC(=O)c3ccccc3C(=O)O)cc2)c1C	69	n	n	n	n	n	70
O=C(COC(=O)c1c(Cl)ccc(Cl)c1Cl)NC(=O)NCc1ccccc1	n	n	n	n	n	n	x
O=C1/C(=C/C=C/c2ccco2)SC(=S)N1NS(=O)(=O)c1ccccc1	78	n	n	x	n	n	n	ATG4B conf=41
O=[N+]([O-])c1ccccc1Nc1c2ccccc2nc2ccccc12	n	n	n	n	n	n	x
O=C(Nc1ccccc1Cc1ccccc1)c1ccccc1NS(=O)(=O)c1ccc(Cl)s1	82	n	n	n	n	n	83
COc1ccc(-c2nc(C#N)c(NCCc3ccccc3)o2)cc1	n	n	n	n	n	n	x
O=C1Nc2ccc(F)cc2C12Nc1ccccc1-c1nnc(SCc3ccccc3Cl)nc1O2 (stereo not given)	43	n	n	n	n	n	77
Clc1nssc1=Nc1ccc(Br)cc1	n	x	x	u	n	x	x
CCN(CC(=O)Nc1ccc(NC(C)=O)cc1)C(=O)c1cccc(N2C(=O)c3ccccc3C2=O)c1	n	x	x	x	n	x	x
S=c1nc(-c2ccc(Cl)cc2)[nH][nH]1	n	n	n	x	n	n	x
O=C(CSc1nc2ccccc2c(=O)n1Cc1ccccc1)Nc1ccc(Br)cc1C(=O)O	45	n	n	x	n	n	n	ATG4B conf=60
CCCCCCCCCCCCCCCC(O)C[N+](C)(C)CCO (stereo not given)	55	x	x	x	n	x	n	ATG4B conf=56
Cc1cccc(CSc2nnc(-c3cccs3)n2Cc2ccco2)c1	68	n	n	n	n	n	67
CC(C)(C)C1CCC(OCC(O)CN2CCN(c3ccccn3)CC2)CC1 (stereo not given)	n	n	n	n	n	n	x
Cn1ccnc1SCC(=O)Nc1ccc2c(c1)OCO2	n	n	n	n	n	n	x
